The text below walks through data of ChEMBL document CHEMBL1140859, “Design and synthesis of some thiazolyl and thiadiazolyl derivatives of antipyrine as potential non-acidic anti-inflammatory, analgesic and antimicrobial agents” (Bioorg Med Chem, 2009).

Converted amounts (≈) assume the structure as drawn.

For series [1], the system named is Rattus norvegicus. The experiment in a line: Antiinflammatory activity against formalin-induced paw edema in anaesthetized Albino rat acute inflammatory model at 20 mg/kg, po dosed 1 hr before formalin challenge assessed after 1 hr. It counts as functional. A digest of the protocol: (§1)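 Rats in groups of five plus control; test compounds 20 mg/kg po, diclofenac Na 10 mg/kg po, given 1 h before 0.1 mL 2% formalin injected subplantar into left hind paw under light ether anaesthesia. Paw volume by water plethysmometer at 0 and 1, 2, 3, 4 h after formalin; % anti-inflammatory activity versus control; mean ± SE, N = 5.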

Series [2] deals with Rattus norvegicus. The series is described as follows: Antiinflammatory activity against formalin-induced paw edema in anaesthetized Albino rat acute inflammatory model at 20 mg/kg, po dosed 1 hr before formalin challenge assessed after 2 hrs. It counts as functional. A digest of the protocol: as §1
Series [3] has as its system Rattus norvegicus. The experiment in a line: Antiinflammatory activity against formalin-induced paw edema in anaesthetized Albino rat acute inflammatory model at 20 mg/kg, po dosed 1 hr before formalin challenge assessed after 3 hrs. In kind it is functional. A digest of the protocol: as §1
The test system of series [4] is Rattus norvegicus. The experiment in a line: Antiinflammatory activity against formalin-induced paw edema in anaesthetized Albino rat acute inflammatory model at 20 mg/kg, po dosed 1 hr before formalin challenge assessed after 4 hrs. In kind it is functional. A digest of the protocol: as §1
Series [5] deals with Rattus norvegicus. The experiment in a line: Antiinflammatory activity against formalin-induced paw edema in anaesthetized Albino rat sub-acute inflammatory model at 20 mg/kg, po measured on day 1. It counts as functional. A digest of the protocol:
(§2)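 Sub-acute paw edema: test compounds 20 mg/kg po daily for 7 days, diclofenac Na 10 mg/kg po; 0.1 mL 2% formalin injected subplantar into left hind paw under light ether anaesthesia on days 1 and 3, 1 h after dosing. Paw volume measured on day 1 and day 8; % anti-inflammatory activity; N = 5 rats.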

The test system of series [6] is Rattus norvegicus. The experiment in a line: Antiinflammatory activity against formalin-induced paw edema in anaesthetized Albino rat sub-acute inflammatory model at 20 mg/kg, po for 7 days measured on day 8. In kind it is functional. Put shortly: as §2
In series [7] the test system is Rattus norvegicus. The experiment in a line: Antiinflammatory activity against turpentine oil-induced granuloma pouch in anaesthetized Albino rat sub-acute inflammatory model at 20 mg/kg, po 1 hr before turpentine oil challenge for 7 days assessed after 8 days. In kind it is functional. A digest of the protocol:
(§3)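 Dorsal subcutaneous pouch made in ether-anaesthetised rats with 2 mL air, then 0.5 mL turpentine oil. Test compounds 20 mg/kg po, diclofenac Na 10 mg/kg po, started 1 h before turpentine and continued 7 days. Exudate aspirated on day 8 under anaesthesia; volume measured; % inhibition = (Vcontrol − Vtreated)/Vcontrol × 100; N = 5.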

In series [8] the test system is Rattus norvegicus. The experiment in a line: Toxicity in Albino rat assessed as induction of gastric ulceration at 300 mg/kg, po twice a day after 2 hrs. In kind it is organism-based, Stomach. The arrangement: dose 300 mg/kg, route oral. The note with it: in vivo. A digest of the protocol: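 Male albino rats (180–200 g), five per group, fasted 12 h with water ad libitum. Oral dosing at 300 mg/kg; the results text gives two doses at a 2 h interval, while the methods give two equal doses at 0 and 12 h over three days. Controls received 1% gum acacia orally. Rats were killed with ether 6 h after the last dose, and stomachs were inspected grossly for ulceration and hyperemia.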

A short description of series [9]: Acute toxicity in Albino rat after 24 hrs. It counts as organism-based. The conditions noted are these: in vivo, read-out: ALD50. Put shortly:
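Male rats, 180–200 g, groups of five, fasted 24 h before dosing; compounds given orally in graded doses of 0.1–3.0 g/kg; mortality recorded at each dose level after 24 h to estimate approximate acute lethal dose (ALD50).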

Series [10] relates to Rattus norvegicus. The series is described as follows: Analgesic activity in Albino rat assessed as tail withdrawal response at 20 mg/kg, po after 1 hr. It counts as functional. A digest of the protocol: (§4)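 Male albino rats, 120–150 g, groups of five plus untreated control; test compounds 20 mg/kg po, diclofenac Na 10 mg/kg po. Tail immersed in 55 °C water; withdrawal reaction time read 1, 2 and 3 h after dosing; percentage increase in reaction time over basal computed; mean ± SE of five animals.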

The test system of series [11] is Rattus norvegicus. The experiment in a line: Analgesic activity in Albino rat assessed as tail withdrawal response at 20 mg/kg, po after 2 hrs. It counts as functional. A digest of the protocol: as §4
Series [12] concerns Rattus norvegicus. The experiment in a line: Analgesic activity in Albino rat assessed as tail withdrawal response at 20 mg/kg, po after 3 hrs. It counts as functional. A digest of the protocol: as §4
For another series, the system named is Staphylococcus aureus. The series is described as follows: Antimicrobial activity against Staphylococcus aureus ATCC 6538 after 24 hrs by twofold serial dilution method. In kind it is functional. The note with it: ATCC 6538, 24 h. A digest of the protocol:
(§5)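 Broth microdilution in Müller–Hinton broth on compounds with agar-diffusion inhibition zones ≥14 mm (disks with 1 mg/mL in DMSO, 37 °C, 24 h, triplicate).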

The next series has as its system Bacillus subtilis. The experiment in a line: Antimicrobial activity against Bacillus subtilis NRRL B-14819 after 24 hrs by twofold serial dilution method. It counts as functional. Put shortly: as §5
Another series has as its system Micrococcus luteus. The experiment in a line: Antimicrobial activity against Micrococcus luteus ATCC 21881 after 24 hrs by twofold serial dilution method. It counts as functional. The note with it: ATCC 21881, 24 h. A digest of the protocol: as §5
In a further series the test system is Escherichia coli. The series is described as follows: Antimicrobial activity against Escherichia coli ATCC 25922 after 24 hrs by twofold serial dilution method. It counts as functional. The conditions noted are these: ATCC 25922, 24 h. Put shortly:
as §5

In another series the test system is Pseudomonas aeruginosa. The experiment in a line: Antimicrobial activity against Pseudomonas aeruginosa ATCC 27853 after 24 hrs by twofold serial dilution method. It counts as functional. The note with it: ATCC 27853, 24 h. A digest of the protocol: as §5
The next series deals with Klebsiella pneumoniae. The series is described as follows: Antimicrobial activity against Klebsiella pneumoniae clinical isolate after 24 hrs by twofold serial dilution method. It counts as functional. Put shortly: as §5
The subject of series [13] is Rattus norvegicus. The series is described as follows: Antiinflammatory activity against formalin-induced paw edema in anaesthetized Albino rat acute inflammatory model at 10 mg/kg, po dosed 1 hr before formalin challenge assessed after 1 hr. It counts as functional. Put shortly: as §1
Series [14] has as its system Rattus norvegicus. The experiment in a line: Antiinflammatory activity against formalin-induced paw edema in anaesthetized Albino rat acute inflammatory model at 10 mg/kg, po dosed 1 hr before formalin challenge assessed after 2 hrs. In kind it is functional. A digest of the protocol: as §1
The test system of series [15] is Rattus norvegicus. The experiment in a line: Antiinflammatory activity against formalin-induced paw edema in anaesthetized Albino rat acute inflammatory model at 10 mg/kg, po dosed 1 hr before formalin challenge assessed after 3 hrs. In kind it is functional. A digest of the protocol: as §1
The subject of series [16] is Rattus norvegicus. The experiment in a line: Antiinflammatory activity against formalin-induced paw edema in anaesthetized Albino rat acute inflammatory model at 10 mg/kg, po dosed 1 hr before formalin challenge assessed after 4 hrs. It counts as functional. A digest of the protocol: as §1
Series [17] deals with Rattus norvegicus. The experiment in a line: Antiinflammatory activity against formalin-induced paw edema in anaesthetized Albino rat sub-acute inflammatory model at 10 mg/kg, po measured on day 1. In kind it is functional. Put shortly: as §2
Series [18] concerns Rattus norvegicus. The series is described as follows: Antiinflammatory activity against formalin-induced paw edema in anaesthetized Albino rat sub-acute inflammatory model at 10 mg/kg, po for 7 days measured on day 8. It counts as functional. A digest of the protocol: as §2
The test system of series [19] is Rattus norvegicus. The experiment in a line: Antiinflammatory activity against turpentine oil-induced granuloma pouch in anaesthetized Albino rat sub-acute inflammatory model at 10 mg/kg, po 1 hr before turpentine oil challenge for 7 days assessed after 8 days. In kind it is functional. Put shortly:
as §3

The subject of series [20] is Rattus norvegicus. The series is described as follows: Analgesic activity in Albino rat assessed as tail withdrawal response at 10 mg/kg, po after 1 hr. It counts as functional. A digest of the protocol: as §4
Series [21] has as its system Rattus norvegicus. The experiment in a line: Analgesic activity in Albino rat assessed as tail withdrawal response at 10 mg/kg, po after 2 hrs. In kind it is functional. Put shortly: as §4
Series [22] concerns Rattus norvegicus. The experiment in a line: Analgesic activity in Albino rat assessed as tail withdrawal response at 10 mg/kg, po after 3 hrs. It counts as functional. Put shortly:
as §4

With `Cc1c(NC(=O)c2sc(=S)n(-c3ccccc3)c2NC(=S)Nc2ccccc2)c(=O)n(-c2ccccc2)n1C`, the Activity in the series on Rattus norvegicus [1] is recorded as 30%; in the series with Rattus norvegicus [2] it was 37%; with Rattus norvegicus [3], 41%; in the series on Rattus norvegicus [4], 40%; in the series on Rattus norvegicus [5], 40%; in the series with Rattus norvegicus [6], 39%. In addition, the Activity in the series with Rattus norvegicus [7] is 65%; in the series with Rattus norvegicus [8], “Non-toxic”; with Rattus norvegicus [10] it was 48%; with Rattus norvegicus [11], 70%; in the series on Rattus norvegicus [12], 82%. Moreover, in series [9], the LD50 at 24 h is > 3000 mg/kg. Also, the MIC was determined as 50 µg/mL (≈ 87.3 µM) with Staphylococcus aureus; 12.5 µg/mL (≈ 21.8 µM) against Bacillus subtilis; 50 µg/mL (≈ 87.3 µM) in the series on Micrococcus luteus; 50 µg/mL (≈ 87.3 µM) against Escherichia coli; 50 µg/mL (≈ 87.3 µM) in the series on Pseudomonas aeruginosa; 50 µg/mL (≈ 87.3 µM) with Klebsiella pneumoniae.
Consider `O=C([O-])Cc1ccccc1Nc1c(Cl)cccc1Cl.[Na+]` [DICLOFENAC SODIUM], for which the Activity in the series with Rattus norvegicus [13] was found to be 17%; in the series with Rattus norvegicus [14] it was 40%; in the series on Rattus norvegicus [15], 44%; in the series with Rattus norvegicus [16], 45%; in the series on Rattus norvegicus [17], 40%; in the series with Rattus norvegicus [18] it was 46%. Also, the Activity in the series on Rattus norvegicus [19] is 73%; in the series with Rattus norvegicus [8] it was “Toxic”; in the series with Rattus norvegicus [20], 26%; in the series on Rattus norvegicus [21], 55%; in the series on Rattus norvegicus [22], 79%.
On to `CCOC(=O)/C(C#N)=C1/SC(C(=O)Nc2c(C)n(C)n(-c3ccccc3)c2=O)=C(N)N1c1ccccc1`, for which the Activity is on record as 30% in the series on Rattus norvegicus [1]; 26% in the series on Rattus norvegicus [2]; 38% in the series with Rattus norvegicus [3]; 29% in the series on Rattus norvegicus [4]; 29% in the series with Rattus norvegicus [5]; 31% in the series on Rattus norvegicus [6]. Besides, the Activity is listed as 53% in the series with Rattus norvegicus [7]; “Non-toxic” in the series with Rattus norvegicus [8]; 32% in the series on Rattus norvegicus [10]; 50% with Rattus norvegicus [11]; 67% with Rattus norvegicus [12]. Also, the LD50 at 24 h in [9] was > 3000 mg/kg. The MIC with Staphylococcus aureus came out at 12.5 µg/mL (≈ 24.2 µM); in the series on Bacillus subtilis, 12.5 µg/mL (≈ 24.2 µM); against Micrococcus luteus it was 25 µg/mL (≈ 48.4 µM); in the series on Escherichia coli it was 50 µg/mL (≈ 96.8 µM); in the series on Pseudomonas aeruginosa, 50 µg/mL (≈ 96.8 µM); against Klebsiella pneumoniae, 50 µg/mL (≈ 96.8 µM).
Regarding `Cc1c(NC(=O)/C(C#N)=C2\SCC(=O)N2c2ccccc2)c(=O)n(-c2ccccc2)n1C`, the Activity with Rattus norvegicus [1] is 13%; with Rattus norvegicus [2], 31%; in the series on Rattus norvegicus [3], 23%; with Rattus norvegicus [4], 19%; in the series on Rattus norvegicus [5], 29%; with Rattus norvegicus [6] it was 17%. For the same compound, the Activity is reported as 53% with Rattus norvegicus [7]; “Non-toxic” in the series on Rattus norvegicus [8]; 22% with Rattus norvegicus [10]; 20% in the series with Rattus norvegicus [11]; 34% with Rattus norvegicus [12]. Also, the LD50 at 24 h in series [9] was > 3000 mg/kg. The MIC against Staphylococcus aureus turned out to be 50 µg/mL (≈ 112 µM); in the series on Bacillus subtilis it was 100 µg/mL (≈ 224 µM); in the series on Micrococcus luteus it was 100 µg/mL (≈ 224 µM); against Escherichia coli, 50 µg/mL (≈ 112 µM); in the series on Pseudomonas aeruginosa it was 50 µg/mL (≈ 112 µM); with Klebsiella pneumoniae it was 50 µg/mL (≈ 112 µM).
Regarding `CC1(C)S[C@@H]2[C@H](NC(=O)[C@H](N)c3ccccc3)C(=O)N2[C@H]1C(=O)O.O.O.O` [AMPICILLIN TRIHYDRATE], the MIC with Staphylococcus aureus amounted to 6.25 µg/mL; against Bacillus subtilis, 12.5 µg/mL; in the series on Micrococcus luteus it was 12.5 µg/mL; with Escherichia coli, 6.25 µg/mL; against Pseudomonas aeruginosa, 12.5 µg/mL; against Klebsiella pneumoniae it was 12.5 µg/mL.
